Assay results published in ChEMBL document CHEMBL2434839, “Isoxazole derivatives as potent transient receptor potential melastatin type 8 (TRPM8) agonists” (Eur J Med Chem, 2013).
pEC50: −log10 of the molar value. Active and inactive are the calls of the source. The rule behind the calls is not given here.

Key:
F11 [1] = assay: Agonist activity at TRPM8 in differentiated rat/mouse F11 cells assessed as increase in intracellular Ca2+ level at 10 to 1000 uM by Fura-2-AM based fluorescence assay relative to menthol; assay type: cell-based
How it was run: (§1)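 Differentiated F11 cells (≥72 h in 2% FBS plus retinoic acid) in Normal Krebs, pH 7.4, room temperature. Compounds perfused over the stated ranges. Fura-2 340/380 nm ratio read every 3 s after background correction. Peak F/F0 normalized to the maximal menthol response for efficacy. For potency, F/F0 was normalized to each compound's own maximum and fitted to y = max/(1 + […])^n.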

F11 [2] = assay: (§2) Agonist activity at TRPM8 in differentiated rat/mouse F11 cells assessed as increase in intracellular Ca2+ level by Fura-2-AM based fluorescence assay; assay type: cell-based
How it was run: (§3)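 In differentiated F11 cells, L-menthol was perfused for 20 s at 1–300 µM in Normal Krebs, pH 7.4, room temperature. Fura-2 340/380 ratio was imaged every 3 s as F/F0. EC50 came from a fit to y = max/(1 + x/EC50)^n. Mean ± SEM of 23–28 determinations over at least 3 sessions.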

[3] = as §2; assay type: cell-based; how it was run: as §3
Mus musculus [4] = assay: Potentiation of acetone-induced cold allodynic response in Swiss CD-1 mouse chronic constriction injury model applied topically 20 mins prior to acetone-challenge measured for 7 to 9 mins post acetone-challenge; assay type: functional, organism-based
How it was run: (§4)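 Male Swiss CD1 mice (30–35 g) with sciatic nerve chronic constriction injury under xylazine/ketamine i.p. Day 14: 50 µl of compound at 20% w/v in absolute ethanol applied topically to the operated paw (vehicle: ethanol). After 20 min, acetone applied. Brisk paw withdrawals counted in three 2-min windows about 5 min apart, as totals and per phase. n = 6 per group.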

Mus musculus [5] = assay: Potentiation of acetone-induced cold allodynic response in Swiss CD-1 mouse chronic constriction injury model applied topically 20 mins prior to acetone-challenge measured for 14 to 16 mins post acetone-challenge; assay type: functional, organism-based; how it was run: as §4
Mus musculus [6] = assay: Potentiation of acetone-induced cold allodynic response in Swiss CD-1 mouse chronic constriction injury model applied topically 20 mins prior to acetone-challenge; assay type: functional, organism-based; how it was run: as §4
Mus musculus [7] = assay: Potentiation of acetone-induced cold allodynic response in Swiss CD-1 mouse chronic constriction injury model applied topically 20 mins prior to acetone-challenge measured up to 2 mins post acetone-challenge; assay type: functional, organism-based; how it was run: as §4
F11 [8] = assay: Agonist activity at TRPM8 in differentiated rat/mouse F11 cells assessed as increase in intracellular Ca2+ level at 0.01 to 100 uM by Fura-2-AM based fluorescence assay relative to menthol; assay type: cell-based; how it was run: as §1
F11 [9] = assay: Agonist activity at TRPM8 in differentiated rat/mouse F11 cells assessed as increase in intracellular Ca2+ level at 0.1 to 300 uM by Fura-2-AM based fluorescence assay relative to menthol; assay type: cell-based; how it was run: as §1
F11 [10] = assay: Agonist activity at TRPM8 in differentiated rat/mouse F11 cells assessed as increase in intracellular Ca2+ level at 1 to 100 uM by Fura-2-AM based fluorescence assay relative to menthol; assay type: cell-based; how it was run: as §1
F11 [11] = assay: Agonist activity at TRPM8 in differentiated rat/mouse F11 cells assessed as effect on intracellular Ca2+ level at 100 uM by Fura-2-AM based fluorescence assay in presence of TRPM8 antagonist BCTC; assay type: cell-based
How it was run: (§5)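 Fura-2 ratiometric Ca2+ imaging in F11 cells differentiated ≥72 h in medium with 2% FBS and retinoic acid, on poly-L-lysine coverslips, at room temperature in Normal Krebs (mM: NaCl 160, KCl 5.5, CaCl2 1.5, MgSO4 1.2, HEPES 10, glucose 10, pH 7.4). Menthol 100 µM perfused alone, with BCTC co-perfusion, or in Ca2+-free solution plus 1 mM EDTA. Peak F/F0 quantified.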

F11 [12] = assay: Agonist activity at TRPM8 in differentiated rat/mouse F11 cells assessed as increase in intracellular Ca2+ level at 1 to 300 uM measured after 1 to 15 seconds by Fura-2-AM based fluorescence assay; assay type: cell-based; how it was run: as §3
F11 [13] = assay: Agonist activity at TRPM8 in differentiated rat/mouse F11 cells at 100 uM treated in Ca2+-free solution by Fura-2-AM based fluorescence assay; assay type: cell-based; how it was run: as §5
F11 [14] = assay: (§6) Agonist activity at TRPM8 in differentiated rat/mouse F11 cells assessed as increase in intracellular Ca2+ level measured after 20 seconds by Fura-2-AM based fluorescence assay; assay type: cell-based; how it was run: as §3
[15] = as §6; assay type: cell-based; how it was run: as §3
F11 [16] = assay: Agonist activity at TRPM8 in differentiated rat/mouse F11 cells assessed as increase in intracellular Ca2+ level at 0.01 to 30 uM by Fura-2-AM based fluorescence assay relative to menthol; assay type: cell-based; how it was run: as §1
F11 [17] = assay: Agonist activity at TRPM8 in differentiated rat/mouse F11 cells assessed as increase in intracellular Ca2+ level at 0.3 to 100 uM by Fura-2-AM based fluorescence assay relative to menthol; assay type: cell-based; how it was run: as §1
F11 [18] = assay: Agonist activity at TRPM8 in differentiated rat/mouse F11 cells assessed as increase in intracellular Ca2+ level at 0.001 to 30 uM by Fura-2-AM based fluorescence assay relative to menthol; assay type: cell-based; how it was run: as §1
F11 [19] = assay: Agonist activity at TRPM8 in differentiated rat/mouse F11 cells assessed as increase in intracellular Ca2+ level at 1 to 500 uM by Fura-2-AM based fluorescence assay relative to menthol; assay type: cell-based; how it was run: as §1

CCCCNc1cc(C)no1
Efficacy (F11 [1]): 32%
Activity (F11 [2]): Dose-dependent effect
pEC50 [3]: 4.00

Cc1cc(NCc2ccccc2)no1
Activity (Mus musculus [4]): inactive
Activity (Mus musculus [5]): inactive
Activity (Mus musculus [6]): inactive
Efficacy (F11 [1]): 82%
Activity (F11 [2]): Dose-dependent effect
pEC50 [3]: 3.40
Activity (Mus musculus [7]): inactive

Cc1cc(NCCC(C)C)no1
Activity (Mus musculus [4]): inactive
Activity (Mus musculus [5]): inactive
Activity (Mus musculus [6]; TDE = time-dependent effect): tde
Efficacy (F11 [8]): 66%
Activity (F11 [2]): Dose-dependent effect
pEC50 [3]: 6.30
Activity (Mus musculus [7]): Active

Cc1cc(NCc2ccccc2[N+](=O)[O-])no1
Efficacy (F11 [9]): 66%
Activity (F11 [2]): Dose-dependent effect
pEC50 [3]: 4.92

CCCCNc1ccon1
Efficacy (F11 [10]): 69%
Activity (F11 [2]): Dose-dependent effect
pEC50 [3]: 4.76

Cc1cc(NCc2ccc([N+](=O)[O-])cc2)no1
Efficacy (F11 [9]): 74%
Activity (F11 [2]): Dose-dependent effect
pEC50 [3]: 4.72

CC(C)[C@@H]1CC[C@@H](C)C[C@H]1O [LEVOMENTHOL]
Activity (F11 [11]): inactive
Activity (Mus musculus [4]): Active
Activity (Mus musculus [5]): inactive
Activity (F11 [12]): Active
Activity (F11 [13]): inactive
Activity (F11 [14]): Dose-dependent effect
pEC50 [15]: 4.63
Activity (Mus musculus [7]): inactive

Cc1cc(NCC(C)C)no1
Activity (Mus musculus [4]): inactive
Efficacy (F11 [16]): 58%
Activity (Mus musculus [5]): inactive
Activity (Mus musculus [6]; TDE = time-dependent effect): tde
Activity (F11 [2]): Dose-dependent effect
pEC50 [3]: 6.80
Activity (Mus musculus [7]): Active

Cc1cc(NCC2CCCCC2)no1
Activity (F11 [2]): Dose-dependent effect
pEC50 [3]: 4.86
Efficacy (F11 [17]): 64%

CCCCNc1cc(C)on1
Activity (Mus musculus [4]): inactive
Activity (Mus musculus [5]): inactive
Activity (Mus musculus [6]): inactive
Efficacy (F11 [8]): 89%
Activity (F11 [2]): Dose-dependent effect
pEC50 [3]: 5.44
Activity (Mus musculus [7]): Active

Cc1cc(NC(C)C)no1
Activity (Mus musculus [4]): inactive
Activity (Mus musculus [5]): inactive
Efficacy (F11 [18]): 53%
Activity (Mus musculus [6]; TDE = time-dependent effect): tde
Activity (F11 [2]): Dose-dependent effect
pEC50 [3]: 7.00
Activity (Mus musculus [7]): Active

CC(C)CNc1ccon1
Efficacy (F11 [10]): 72%
Activity (F11 [2]): Dose-dependent effect
pEC50 [3]: 4.88

Cc1cc(NCC(C)C)on1
Efficacy (F11 [19]): 36%
Activity (F11 [2]): Dose-dependent effect
pEC50 [3]: 4.32
